Data published in ChEMBL document CHEMBL1132442, “Preparation and characterization of novel trans-[PtCl(2)(amine)(isopropylamine)] compounds: cytotoxic activity and apoptosis induction in ras-transformed cells” (J Med Chem, 1999).

Columns and labels:
[1] = system: HL-60; test: Cytotoxicity against human promyelocytic leukemia cell line HL-60 (obtained by MTT assay).; assay type: functional, cell-based
Method in brief: (§1)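 MTT survival assay: compounds added to cultured cells at final 0–200 μM, read 24 h later by absorbance at 520 nm. IC50 from plots of % survival versus concentration (μM). Quadruplicate experiments. Compound stocks 1 mg/mL in PBS, freshly prepared.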

[2] = system: Jurkat; test: Cytotoxicity against human acute T-cell leukemia cell line JURKAT (obtained by MTT assay).; assay type: functional, cell-based; method in brief: as §1
[3] = system: Vero; test: Cytotoxicity against […] cell line VERO(obtained by MTT assay).; assay type: functional, cell-based, Chlorocebus sabaeus; method in brief: as §1
[4] = system: PAM212; test: Cytotoxicity against murine keratinocytes transformed with the H-ras oncogene Pam212-ras (cis-DDP resistant) (obtained by MTT assay).; assay type: functional, cell-based, Mus musculus; method in brief: as §1
[5] = system: PAM212; test: Cytotoxicity against normal murine keratinocytes Pam212 (obtained by MTT assay).; assay type: functional, cell-based, Mus musculus; method in brief: as §1
[6] = system: HeLa; test: Cytotoxicity against human cervix epithelial carcinoma cell line HeLa (obtained by MTT assay).; assay type: functional, cell-based; method in brief: as §1
[7] = system: Vero; test: Cytotoxicity against […] cell line VERO (obtained by MTT assay).; assay type: functional, cell-based, Chlorocebus sabaeus; method in brief: as §1

Substance: CISPLATIN
- IC50 [1]: 25 µM
- IC50 [2]: 7 µM
- IC50 [3]: 50 µM
- IC50 [4]: 156 µM
- IC50 [5]: 114 µM
- IC50 [6]: 38 µM

Substance: TRANSPLATIN
- IC50 [1]: 50 µM
- IC50 [2]: 22 µM
- IC50 [3]: 148 µM
- IC50 [4]: 164 µM
- IC50 [5]: 123 µM
- IC50 [6]: 89 µM

Substance: Trans-[PtCl2(butylamine)(isopropylamine)]
- IC50 [1]: 18 µM
- IC50 [2]: 7 µM
- IC50 [3]: 46 µM
- IC50 [4]: 21 µM
- IC50 [5]: 71 µM
- IC50 [6]: 35 µM

Substance: Trans-[PtCl2(dimethylamine)isopropylamine)] (tdmaipa)
- IC50 [1]: 17 µM
- IC50 [7]: 47 µM
- IC50 [2]: 5 µM
- IC50 [4]: 6 µM
- IC50 [5]: 56 µM
- IC50 [6]: 32 µM

Substance: Trans-[PtCl2(isopropylamine)(propylamine)]
- IC50 [1]: 20 µM
- IC50 [2]: 5 µM
- IC50 [3]: 52 µM
- IC50 [4]: 32 µM
- IC50 [5]: 50 µM
- IC50 [6]: 43 µM
